Results published in paper PMC9065697 (RSC Advances, 2019).
Peptide text beside a SMILES is read from it. * marks the point of attachment. X1 = O=C(c1ccc(Oc2ccc3c4nc5nc(nc6[nH]c(nc7nc(nc([nH]4)c3c2)-c2ccccc2-7)c2ccccc62)-c2ccccc2-5)cc1)*

Legend:
[1] = reference standard in DMF; cited from earlier work
[2] = reference standard in DMF; cited from earlier work; remark: listed apart in the source
HT29 cells [3] = test: Photocytotoxicity, MTT assay; format: cell-based, human; conditions: absence of light, both incubation conditions
In short: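 HT29 cells (1 × 10^4 per well) were plated overnight. A DMSO stock of test compound was diluted in medium and applied for 10 min at 37 °C. Cells were rinsed with PBS, refed, and held 0 or 6 h with no red-light illumination. MTT (3 mg mL−1 in PBS) was added for 4 h, DMSO added, and A490 read. Viability is relative to compound-free control wells, averaged over 4 data points.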

[4] = Solubility and aggregation state; format: physicochemical; conditions: 2 μM in DMF and in PBS with 0.01% Tween 80 (v/v); intense, sharp Q band at 672 nm (DMF) or 680 nm (PBS); UV-Vis
HT29 cells [5] = test: Annexin V-GFP/PI costaining assay; format: cell-based, human; conditions: 0.5 μM for 10 min
[6] = test system: HT29 human colorectal adenocarcinoma cells; test: Cellular uptake by confocal fluorescence microscopy; format: cell-based; conditions: 2 μM for 10 min at 37 °C, then 6 h in drug-free medium at 4 °C
In short: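 HT29 cells (about 2 × 10^5, RPMI with 10% FBS) were seeded on confocal dishes and left overnight at 37 °C, 5% CO2. They were exposed to 2 μM test compound for 10 min at 37 °C, washed three times with PBS, then held in drug-free medium for 6 h at 4 °C or 37 °C. Bright-field and fluorescence images were taken by confocal microscopy.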

[7] = In vivo biodistribution by near-infrared fluorescence imaging; design: species or system mouse; conditions: mouse, in vivo, iv, 20 nmol
In short: (§1)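 Female Balb/c nude mice (20–25 g) carried subcutaneous HT29 tumours on the back (about 1 × 10^7 cells in HBSS) grown to 60–100 mm3. They received 20 nmol test compound in water with 1% DMSO by tail-vein injection. NIR imaging (ex 680 nm, em ≥700 nm) ran from pre-dose to 48 h. At 48 h, tumour, heart, lung, spleen, kidney and liver were assayed for fluorescence per unit area and reported as tumour/organ ratio. Data are mean ± SD, n = 4.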

[8] = test system: HT29 tumour-bearing nude mice; test: as above; design: species or system mouse; conditions: 20 nmol intravenous; for Fluorescence intensity in the tumour area over time: imaged over 48 h, four mice per conjugate
In short: as §1

[9] = test system: A431 human epidermoid carcinoma cells; conditions: read-out: IC50 (photocytotoxicity); cited from earlier work

In the case of `[Zn+2].c1ccc2c(c1)-c1nc-2nc2[n-]c(nc3nc([n-]c4nc(n1)-c1ccccc1-4)-c1ccccc1-3)c1ccccc21` [ZnPc, zinc(II) phthalocyanine], the “Singlet oxygen quantum yield ΦΔ” value [1] is given as 0.56 and the “Fluorescence quantum yield ΦF” value [2] is given as 0.28.

In the case of `N=C(N)NCCC[C@H](NC(=O)[C@@H](N)CCC(N)=O)C(=O)N[C@@H](Cc1c[nH]cn1)C(=O)N[C@@H](CCCCN)C(=O)N1CCC[C@H]1C(=O)N[C@@H](CCCNC(=N)N)C(=O)N[C@@H](CCC(=O)O)C(=O)NCC(=O)NCC(=O)NCC(=O)NCC(=O)N[C@@H](CO)C(=O)N[C@@H](CCCCNC(=O)c1ccc(Oc2ccc3c4nc5nc(nc6[nH]c(nc7nc(nc([nH]4)c3c2)-c2ccccc2-7)c2ccccc62)-c2ccccc2-5)cc1)C(N)=O` [compound 4] (H-QRHKPREGGGGSK(X1)-NH2), the Dark toxicity (HT29 cells [3]) is reported as “did not show significant dark toxicity”, the “Solubility and aggregation state from the Q band” value [4] is reported as “soluble and remained non-aggregated in both media” and the “Cell-death pathway, PDT effect on the cell membrane” value (HT29 cells [5]; irradiated immediately (λ > 610 nm, 18 mW cm^-2, 20 min)) is reported as “cell necrosis”. For the same compound, the “Cell-death pathway, PDT effect after internalisation” value (HT29 cells [5]; then 6 h post-incubation before irradiation (λ > 610 nm, 18 mW cm^-2, 20 min)) was “mainly through apoptosis”, the “Internalisation on post-incubation at 4 °C” value [6] was “internalisation was not significant” and the tissue to tissue ratio at 48 h [7] was less than 1. The “Fluorescence intensity in the tumour area over time” value [8] was “increased along with time”.

In the case of EPRQRHKGGGGSK [compound 5], the “Tumour selectivity (tumour/organ ratio) compared with conjugate 4” value ([8]; ex vivo at 48 h, four mice) is reported as “consistently lower for all the organs” and the “Fluorescence intensity in the tumour area over time” value [8] is reported as “remained weak throughout the period”.

For GYHWYGYTPQNVI [GE11 conjugate], the IC50 [9] is given as 14 µM.
